Screening data (PubChem BioAssay)
NR1D1 modulator – modulators of human Rev-erb alpha DNA binding. Rev-erbα–FITC-DNA binding, fluorescence polarization, 90 min. activity, % at 10 µM. 370,000 tested, 0.79% active;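 active = activity above about 14%, limit read from the data; passing the limit was not always enough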
Yeast superoxide – lowers age-related superoxide in aged yeast cells | S. cerevisiae aged cells, superoxide DHE fluorescence; hits give low values | superoxide response (% of plate mean), % at 10 µM | 330,000 tested, 0.18% active | AID 2690;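 active = superoxide response under a set limit, about three screen SD below normal, cut at about 65% in these data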;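 note: yeast aged for seven days with compound at 30 °C before DHE staining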
UCH37 inh – blocks the human deubiquitinase UCH37 | 330,000 tested, 0.33% active | AID 588478 | inhibition, % (no concentration beside the values) | Q9Y5K5 | purified proteasome/UCH37, Ub-AMC cleavage fluorescence;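 active = mean inhibition over replicate wells above about 20%, limit read from the data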
Target sequence (Q9Y5K5 whole entry, looked up): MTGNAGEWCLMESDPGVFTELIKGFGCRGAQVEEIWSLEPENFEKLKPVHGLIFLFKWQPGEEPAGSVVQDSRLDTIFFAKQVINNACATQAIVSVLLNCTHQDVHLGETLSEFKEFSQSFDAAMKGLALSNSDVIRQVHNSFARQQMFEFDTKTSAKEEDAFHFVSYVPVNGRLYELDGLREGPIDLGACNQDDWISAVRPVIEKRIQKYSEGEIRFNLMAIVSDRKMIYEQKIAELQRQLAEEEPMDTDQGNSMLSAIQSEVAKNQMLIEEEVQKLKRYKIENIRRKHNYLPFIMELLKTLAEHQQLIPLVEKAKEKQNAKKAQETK
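Material: Human UCH37 enzyme supplied as purified proteasome complex | Schedule: 30 min compound-proteasome preincubation then 25 min substrate reaction, room temperature | Detection: AMC fluorescence from Ub-AMC cleavage, excitation 355 nm, emission 460 nm | Benchmarks: Wells without proteasome as full block, compound-free enzyme plus substrate as uninhibited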
beta cell repl – inducers of beta-cell replication in MIN6 cells | proliferation, % at 10 µM | MIN6 cells proliferation, ATPlite luminescence, 48 h; cells starved in 0.2% serum; 100% = growth in 10% serum | 330,000 tested, 0.29% active | AID 2380;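 active = compounds whose signal lies at least 3.5 SD above the mean of all wells on their plate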
PG9 Ab binder – binds the HIV-1 gp120 antibody PG9; 360,000 tested, 0.43% active; inhibition, % at 6.7 µM; AID 624416; TR-FRET gp120-PG9 antibody binding; in the data active = inhibition above about 8.5%
Rce1 inh – yeast Ras-converting enzyme inhibition | AID 2563 | calls only | Q03530 | 290,000 tested, 0.27% active | yeast membranes, quenched prenylated peptide cleavage fluorescence;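 active = fall in fluorescence gain of 50% or more versus controls, with final raw signal at or below 3038400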
Target sequence (Q03530 whole entry, looked up): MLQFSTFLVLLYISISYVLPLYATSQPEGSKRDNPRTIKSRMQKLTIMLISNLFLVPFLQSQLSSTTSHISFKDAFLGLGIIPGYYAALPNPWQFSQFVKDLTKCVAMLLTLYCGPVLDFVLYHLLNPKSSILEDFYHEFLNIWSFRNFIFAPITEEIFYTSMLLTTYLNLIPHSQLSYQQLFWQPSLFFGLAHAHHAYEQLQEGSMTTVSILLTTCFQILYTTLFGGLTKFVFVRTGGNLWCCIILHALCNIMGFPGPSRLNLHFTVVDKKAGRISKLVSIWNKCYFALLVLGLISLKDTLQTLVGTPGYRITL
PG9 binder conf – confirmation of small molecules binding HIV-1 gp120 antibody PG9; shares compounds with PG9 Ab binder; TR-FRET PG9 antibody binding, biochemical; inhibition, % at 6.7 µM; 1,500 tested, 90% active; in the data active = inhibition above about 9%
PGV04 counter – counter-screen for PG9 binders: binding control antibody PGV04 | AID 651604 | inhibition, % at 6.7 µM | TR-FRET PGV04 antibody-gp120 binding, biochemical | 1,500 tested, 95% active | shares compounds with PG9 Ab binder; in the data active = inhibition above about 9.5%
Each line names hits and unclear results; the compound was inactive in the other large screens (follow-up assays come after a bar, where shown). Only some compounds are listed: those with a hit (about 1.9% of all), similar ones and a draw of the others.

CN(c1ccc(C(=O)COC(=O)C2CC2)cc1)S(C)(=O)=O	PG9 Ab binder 14 (no result: Rce1 inh) | PG9 binder conf 18 | PGV04 counter 20
S=c1[nH]nc(-c2cccc(Br)c2)o1	PG9 Ab binder 27 | PG9 binder conf 28 | PGV04 counter 39
Cc1cc(C)c(C#N)c(N)n1	none
O=C(CSc1nc2ccccc2c(=O)n1Cc1ccc(F)cc1)NCc1cccs1	PG9 Ab binder 16 | PG9 binder conf 16 | PGV04 counter 33
CCOC(=O)c1sc(=NC(=O)c2ccccc2Br)n(C)c1C	PG9 Ab binder 15 | PG9 binder conf 22 | PGV04 counter 44
O=C(Cn1ccc2ccccc2c1=O)NCC1COc2ccccc2O1 (stereo not given)	PG9 Ab binder 17 | PG9 binder conf 21 | PGV04 counter 27
COC(=O)c1ccc(C2C(C(=O)c3cc4ccccc4o3)=C(O)C(=O)N2CCN2CCOCC2)cc1 (stereo not given)	none
Cc1cc(N=Cc2c(O)ccc3cc(Br)ccc23)no1	PG9 Ab binder 9.1 (no result: beta cell repl) | PG9 binder conf inactive | PGV04 counter 10
O=C(NN=Cc1c(F)c(F)c(F)c(F)c1F)c1cccc(S(=O)(=O)N2CCOCC2)c1	none (no result: NR1D1 modulator, Yeast superoxide, beta cell repl, PG9 Ab binder, Rce1 inh)
CC(=NNC(=O)CNc1cccc(Cl)c1C)c1cccs1	none (no result: NR1D1 modulator, Yeast superoxide, beta cell repl, PG9 Ab binder, Rce1 inh)
Cn1cccc1C=NNC(N)=S	none (no result: NR1D1 modulator, Yeast superoxide, beta cell repl, PG9 Ab binder, Rce1 inh)
COc1ccc(CC(=O)N(Cc2ccccc2)C(C)C)cc1	none
Cc1ccc(C)c(NC(=O)C2CCCN(S(=O)(=O)c3ccc4[nH]c(=O)ccc4c3)C2)c1 (stereo not given)	PG9 Ab binder 16 | PG9 binder conf 13 | PGV04 counter 21
CCCn1c(/C=C/c2ccccc2)nc2ccccc21	Rce1 inh inconclusive
NC(=S)NN=Cc1ccc(C(F)(F)F)cc1	none (no result: NR1D1 modulator, Yeast superoxide, beta cell repl, PG9 Ab binder, Rce1 inh)
Oc1c(C=Nc2ccccn2)sc2ccccc12	none (no result: NR1D1 modulator, Yeast superoxide, beta cell repl, PG9 Ab binder, Rce1 inh)
CC(=NNC(=O)c1ccn(C)n1)c1ccco1	none (no result: NR1D1 modulator, Yeast superoxide, beta cell repl, PG9 Ab binder, Rce1 inh)
COc1cccc(NC(=O)CSc2nc3scc(C)c3c(=O)[nH]2)c1	PG9 Ab binder 26 | PG9 binder conf 29 | PGV04 counter 43
CC(=NOC(=O)c1ccc(Cl)cc1)c1sc(-c2ccccc2)nc1C	none (no result: NR1D1 modulator, Yeast superoxide, beta cell repl, PG9 Ab binder, Rce1 inh)
CCc1c(C(=O)Nc2cc(C)ccc2OC)[nH]c(C)c1C(C)=O	PG9 Ab binder 19.9 | PG9 binder conf 18.6 | PGV04 counter 24.1
CCOc1ccc(N2CC(NC(=O)c3ccc4ccccc4c3)CC2=O)cc1 (stereo not given)	PG9 Ab binder 12 | PG9 binder conf 12 | PGV04 counter 23
O=C(NN=Cc1ccc(Cl)cc1Cl)c1ccc(-n2cnnn2)cc1	none (no result: NR1D1 modulator, Yeast superoxide, beta cell repl, PG9 Ab binder, Rce1 inh)
C=CCOc1c(Cl)cc(C=NO)cc1OC	none (no result: NR1D1 modulator, Yeast superoxide, beta cell repl, PG9 Ab binder, Rce1 inh)
CCCCCCn1c(=O)c(-c2ccccc2)c(O)c2ccccc21	none
COc1cccc(C2C(C#N)=C(N)OC3=C2C(=O)CC(c2ccco2)C3)c1OCc1ccc(F)cc1 (stereo not given)	none
CC(OC(=O)/C(C#N)=C/c1ccc(N(C)C)cc1)C(=O)NCc1ccco1 (stereo not given)	PG9 Ab binder 10 (no result: UCH37 inh, Rce1 inh) | PG9 binder conf 17 | PGV04 counter 24
O=C(CSc1nc2ccccc2c(=O)n1Cc1ccccc1)NCc1ccco1	PG9 Ab binder 20 | PG9 binder conf 21 | PGV04 counter 25
CCN(CC(=O)Nc1c(F)cccc1F)C(=O)Cc1c[nH]c2ccccc12	none (no result: Rce1 inh)
CCc1ccc(-c2nc3ccc(Br)cc3c(C(=O)O)c2C)s1	PG9 Ab binder 27.0 | PG9 binder conf 33.0 | PGV04 counter 58.8
COc1c(O)cccc1C=NNC(=O)Cn1ccnc1C	none (no result: NR1D1 modulator, Yeast superoxide, beta cell repl, PG9 Ab binder, Rce1 inh)
O=C(CSc1nnc(-c2c[nH]c3ccccc23)o1)c1ccc(-c2ccccc2)cc1	PG9 Ab binder 18 | PG9 binder conf 22 | PGV04 counter 43
COC(=O)c1cc(Br)c(=O)n(-c2nccs2)c1	PG9 Ab binder 28 | PG9 binder conf 37 | PGV04 counter 50
CCn1c(/C=C/c2cc[n+](C)cc2)nc2ccccc21	PG9 Ab binder 13 | PG9 binder conf 14 | PGV04 counter 16
COC(=O)c1cc2c(-c3ccccc3)c(C)c3ccccn3c-2c1C(=O)OC	PG9 Ab binder 26 | PG9 binder conf 35 | PGV04 counter 53
Cc1cccc(CC2S/C(=N/c3cccc(C)n3)NC2=O)c1 (stereo not given)	PG9 Ab binder 13 | PG9 binder conf 18 | PGV04 counter 24
O=C(O)c1ccccc1N(Cc1ccccc1)C(=O)CON=Cc1ccccc1	none (no result: NR1D1 modulator, Yeast superoxide, beta cell repl, PG9 Ab binder, Rce1 inh)
O=C(O)C1CCN(c2nc(-c3ccccc3)c3cc(Br)ccc3n2)CC1	PG9 Ab binder 15 | PG9 binder conf 17 | PGV04 counter 36
C=CCOc1cccc(C2/C(=C(/O)c3ccc(C)cc3)C(=O)C(=O)N2CCN2CCOCC2)c1 (stereo not given)	none
O=C1C(=O)N(CCN2CCOCC2)C(c2ccccc2)/C1=C(\O)c1ccc2c(c1)OCCO2 (stereo not given)	PG9 Ab binder 15 | PG9 binder conf 21 | PGV04 counter 23
COc1ccc(Cc2nnc(NC(=O)c3ccc(OC)c(OC)c3)s2)cc1	none (no result: UCH37 inh)
CC(=O)c1cccc(NC(=O)CSc2nnc(-c3ccc(S(=O)(=O)N4CCCC4)cc3)o2)c1	PG9 Ab binder 31 | PG9 binder conf 37 | PGV04 counter 46
CC(=O)OC1CC(C)(C)N(OC(=O)c2ccc(N)cc2)C(C)(C)C1	PG9 Ab binder 29 | PG9 binder conf 32 | PGV04 counter 43
COc1ccc2cc(Br)ccc2c1CC(=O)NC(C)C	PG9 Ab binder 11 | PG9 binder conf 12 | PGV04 counter 16
C=CCOc1cccc(C2/C(=C(\O)c3ccc4c(c3)OCCO4)C(=O)C(=O)N2CCN2CCOCC2)c1 (stereo not given)	PG9 Ab binder 9.3 | PG9 binder conf 16 | PGV04 counter 21
Cc1cc(C)c(C#N)c(SCC(=O)Nc2cc(C)on2)n1	none (no result: Rce1 inh)
CC(=O)c1sc(C(C)(C)C)cc1NC(=O)CCC(=O)O	PG9 Ab binder 10.4 (no result: Rce1 inh) | PG9 binder conf 19.0 | PGV04 counter 22.8
COc1ccc(S(=O)(=O)NN=C(C)c2ccc(Cl)cc2)cc1	none (no result: NR1D1 modulator, Yeast superoxide, beta cell repl, PG9 Ab binder, Rce1 inh)
